Arr AP2 block = inhibitors of beta-arrestin/AP2 binding, primary screen, biochemical, GPCR trafficking, flow cytometry | beta-arrestin 1 C-terminal peptide binding to AP2 beta2-adaptin appendage (human) | FITC-arrestin peptide / GST-AP2 beads; AP2 beta2 appendage carries R879A mutation | inhibition, % at 10 µM | 340,000 tested, 0.31% active;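 active = inhibition above a set limit, near 3 SD of compounds lacking own fluorescence, cut at about 54% in these data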
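System: GST-AP2 R879A glutathione beads. Medium: PBS with 0.05% Tween 20 and 0.1% BSA. Also added: FITC-arrestin peptide, 50 nM. Incubation: 12 min plus 1 h, RT. Measured by: high-throughput flow cytometry of beads, ex 488, em 535 nm. Evaluation: percent drop in bead-associated FITC signal.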
Rin1 Abl inh = inhibitors of Rin1-Abl protein binding, primary screen, biochemical, TR-FRET; Tyrosine-protein kinase ABL1 (Homo sapiens) + Ras and Rab interactor 1 (Homo sapiens), …; inhibition, % at 7.35 µM; 360,000 tested, 0.4% active; AID 588664, 2011; in the data active = inhibition above about 5%, passing the limit was not always enough
TbMetRS inhib = T. brucei MetRS inhibitors, primary screen, biochemical, luminescence; methionyl-tRNA synthetase (Trypanosoma brucei brucei); purified T. brucei MetRS, ATP depletion, Kinase-Glo luminescence; inhibition, % at 11.9 µM; 360,000 tested, 0.4% active; AID 624268, 2012;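 active = inhibition above a per-plate cutoff of the control wells' mean inhibition plus 3 SD, cut at about 5.5% in these data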
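assay system = parasite MetRS enzyme | timing = 15 min preincubation, 2 h reaction, all 25 °C | evaluation = percent inhibition relative to median high and low control wells | medium = HEPES buffer containing pyrophosphatase, BSA, spermine, DTT | compound = single dose, 11.9 µM final nominal, 0.9% final DMSO | detection = Kinase-Glo luminescence, ATP depletion format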
MT1-MMP act inh = blockers of MT1-MMP proenzyme processing, primary screen, HT1080 RFP-PRO-GFP cells, GFP/RFP fluorescence; GFP/RFP ratio fluorescence, overnight; percent of plate control window, DMSO zero; GFP/RFP ratio change, % at 20 µM; 360,000 tested, 0.061% active;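 active = GFP/RFP ratio change of at least 30% with cell ATP level not reduced by more than half and red fluorescence within 50% of control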
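Test system: HT1080 RFP-PRO-GFP cells; Benchmarks: DMSO and RFP-L50D-GFP cell wells; Timing: cells overnight before dosing, compound overnight, 37 °C, 5% CO2; Compound: one 20 µM compound dose with 1% DMSO; Read-out: GFP/RFP fluorescence ratio.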
SKN-1 inh = suppressors of acrylamide-induced Pgst-4::GFP reporter in worms, primary screen, SKN-1 inhibitor project, whole organism, uHTS, GFP/RFP fluorescence ratio, strain VP596; AID 624304, 2012; C. elegans VP596 Pgst-4::GFP/RFP ratio, 24 h; inhibition, % at 21.8 µM; 360,000 tested, 0.49% active;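 active = interference check ratio from 0.5 to 1.5 plus GFP to RFP signal ratio inhibition reaching or exceeding a fixed threshold, cut at about 30% in these data, passing the limit was not always enough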
TbMetRS confirm = T. brucei MetRS inhibitors, confirmation, biochemical, luminescence | shares compounds with TbMetRS inhib | T. brucei MetRS enzyme, luminescence (ATP depletion) | inhibition, % at 11.9 µM | 1,400 tested, 93% active; in the data active = inhibition above about 7%
Jurkat tox = Jurkat T cell cytotoxicity, cytotoxicity control for T. brucei MetRS inhibitor project, luminescence, high throughput. AID 624413, 2012. 1,400 tested, 12% active. Jurkat cells viability, ATP luminescence. inhibition, % at 8.3 µM. shares compounds with TbMetRS inhib; in the data active = inhibition above about 15%
TbMetRS FP orth = T. brucei MetRS inhibitors, orthogonal assay for T. brucei MetRS inhibitor project, biochemical, fluorescence polarization; shares compounds with TbMetRS inhib; purified T. brucei MetRS; inhibition, % at 11.9 µM; 1,400 tested, 44% active; AID 651607, 2012; in the data active = inhibition above about 17%
A number is an active result. The list is not random: actives were taken first. Their share in the collection is about 1.6%.

Cc1ccc(NC(=O)CSc2nc3nn(-c4ccccc4)c(=O)c-3c3n2CCCCC3)cc1F was read as Arr AP2 block inactive, Rin1 Abl inh inactive, TbMetRS inhib inactive, MT1-MMP act inh inactive and SKN-1 inh inactive.
c1ccc(CSc2nnc(-c3ccco3)o2)cc1 was read as Arr AP2 block inactive, Rin1 Abl inh inactive, TbMetRS inhib inactive, MT1-MMP act inh inactive and SKN-1 inh inactive.
For [O-]/[N+](=C/c1ccco1)c1ccccc1 the results were Arr AP2 block inactive, Rin1 Abl inh inactive, TbMetRS inhib inactive, MT1-MMP act inh inactive and SKN-1 inh inactive.
For COc1ccc(NC(=O)N(Cc2cc3cc(C)ccc3[nH]c2=O)CC2CCCO2)cc1 (stereo not given) the results were Arr AP2 block inactive, Rin1 Abl inh inactive, TbMetRS inhib 11.6, MT1-MMP act inh inactive, SKN-1 inh inactive, TbMetRS confirm 48.9, Jurkat tox inactive and TbMetRS FP orth 17.5.
Screening CC1(C(=O)Nc2ccc3c(c2)OCCO3)CN(S(C)(=O)=O)CC(=O)N1Cc1cccs1 (stereo not given) returned TbMetRS inhib inactive, MT1-MMP act inh inactive and SKN-1 inh inactive.
For Cc1c(C(=O)NCCCN2CCCC2=O)oc2ccc(S(=O)(=O)N3CCOCC3)cc12 the results were Arr AP2 block inactive, Rin1 Abl inh inactive, TbMetRS inhib inactive, MT1-MMP act inh inactive and SKN-1 inh inactive.
O=C(CN1C2=NCCCN2c2ccccc21)c1ccc(Cl)cc1Cl was read as Arr AP2 block inactive, Rin1 Abl inh inactive, TbMetRS inhib 12.0, MT1-MMP act inh inactive, SKN-1 inh inactive, TbMetRS confirm 27.8, Jurkat tox inactive and TbMetRS FP orth inactive.
Screening Cc1csc(CNc2ncnc3ccc(-c4ccccc4Cl)cc23)c1 returned Arr AP2 block inactive, Rin1 Abl inh inactive, TbMetRS inhib 6.0, MT1-MMP act inh inactive, SKN-1 inh inactive, TbMetRS confirm 24.6, Jurkat tox inactive and TbMetRS FP orth 20.5.
COc1ccc(OCCCC(=O)NCCc2nc3ccccc3[nH]2)cc1 was read as Arr AP2 block inactive, Rin1 Abl inh inactive, TbMetRS inhib 47.6, MT1-MMP act inh inactive, SKN-1 inh inactive, TbMetRS confirm 70.0, Jurkat tox inactive and TbMetRS FP orth 32.4.
O=C(Cc1nc2ccccc2[nH]1)c1ccc([N+](=O)[O-])cc1 was read as Arr AP2 block inactive, Rin1 Abl inh inactive, TbMetRS inhib 8.0, MT1-MMP act inh inactive, SKN-1 inh inactive, TbMetRS confirm 5.8, Jurkat tox inactive and TbMetRS FP orth inactive.
`CCn1cc(CN2CCC(C(=O)Nc3cccc(-c4cccc(F)c4)c3)CC2)cn1` gave Arr AP2 block inactive, Rin1 Abl inh inactive, TbMetRS inhib inactive, MT1-MMP act inh inactive and SKN-1 inh inactive.
`O=C(NCCc1nc2ccccc2[nH]1)c1ccc(F)cc1` gave Arr AP2 block inactive, Rin1 Abl inh inactive, TbMetRS inhib 6.4, MT1-MMP act inh inactive, SKN-1 inh inactive, TbMetRS confirm 10.3, Jurkat tox inactive and TbMetRS FP orth inactive.
For CC1(C(=O)NCc2ccccc2)CN(S(C)(=O)=O)CC(=O)N1CCc1ccc(O)cc1 (stereo not given) the results were TbMetRS inhib inactive, MT1-MMP act inh inactive and SKN-1 inh inactive.
For Cc1ccc2[nH]c(=O)c(CN(Cc3ccccc3)C(=S)NCCCN(C)C)cc2c1 the results were Arr AP2 block inactive, Rin1 Abl inh inactive, TbMetRS inhib 7.0, MT1-MMP act inh inactive, SKN-1 inh inactive, TbMetRS confirm 17.2, Jurkat tox 17.1 and TbMetRS FP orth inactive.
Screening Clc1cccc(CNc2nc(-c3cccnc3)nc3ccccc23)c1 returned Arr AP2 block inactive, Rin1 Abl inh inactive, TbMetRS inhib 18.0, MT1-MMP act inh inactive, SKN-1 inh inactive, TbMetRS confirm 39.8, Jurkat tox inactive and TbMetRS FP orth 28.4.
COc1ccc(OCC(O)CNC(=O)Nc2ccc(F)cc2)cc1 (stereo not given) was read as Arr AP2 block inactive, Rin1 Abl inh inactive, TbMetRS inhib 5.7, MT1-MMP act inh inactive, SKN-1 inh inactive, TbMetRS confirm 17.6, Jurkat tox inactive and TbMetRS FP orth inactive.
`CCc1nc2c(OCC(=O)c3ccc(Cl)cc3Cl)cccn2c1N(C)C(=O)c1cccs1` gave Rin1 Abl inh inactive, TbMetRS inhib inactive, MT1-MMP act inh inactive and SKN-1 inh inactive.
Screening CC1CCCN(S(=O)(=O)c2cc(C(=O)NCCc3ccc(S(N)(=O)=O)cc3)ccc2Cl)C1 (stereo not given) returned Arr AP2 block inactive, Rin1 Abl inh inactive, TbMetRS inhib inactive, MT1-MMP act inh inactive and SKN-1 inh inactive.
For O=C(CCC(=O)OCc1ccc(Br)cc1)Nc1ccccc1 the results were Arr AP2 block inactive, Rin1 Abl inh inactive, TbMetRS inhib 6.1, MT1-MMP act inh inactive, SKN-1 inh inactive, TbMetRS confirm 13.8, Jurkat tox inactive and TbMetRS FP orth inactive.
Screening COc1ccc(NC(=O)C(NC(C)=O)C(=O)Nc2ccc(F)cc2)cc1 (stereo not given) returned Arr AP2 block inactive, Rin1 Abl inh inactive, TbMetRS inhib 9.6, MT1-MMP act inh inactive, SKN-1 inh inactive, TbMetRS confirm 19.2, Jurkat tox inactive and TbMetRS FP orth inactive.
Screening CNc1cc(-c2ccc(O)cc2C)ncn1 returned Rin1 Abl inh inactive, TbMetRS inhib inactive, MT1-MMP act inh inactive and SKN-1 inh inactive.
Screening Cc1ccc2[nH]c(=O)c(CN(CC3CCCO3)C(=S)Nc3ccccc3)cc2c1 (stereo not given) returned Arr AP2 block inactive, Rin1 Abl inh inactive, TbMetRS inhib 6.1, MT1-MMP act inh inactive, SKN-1 inh inactive, TbMetRS confirm 47.7, Jurkat tox inactive and TbMetRS FP orth 27.2.

Bioassay records deposited in PubChem BioAssay by several laboratories.
